Measurements published in ChEMBL document CHEMBL1921697, “Antifungal activity of 2α,3β-functionalized steroids stereoselectively increases with the addition of oligosaccharides” (Bioorg Med Chem Lett, 2011).
≈ marks a conversion by molar mass, not a printed value.

Key:
Nakaseomyces glabratus [1] = experiment: Antifungal activity against Candida glabrata ATCC 48435 assessed as growth inhibition after 48 hrs by broth microdilution relative to control; assay type: functional
Outline: (§1)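 Broth microdilution against yeast; incubation at 35 °C for 48 h. Growth read by visual turbidity versus antifungal-free control wells and by absorbance at 530 nm. MIC₅₀ taken as the lowest level giving a prominent visual decrease in turbidity plus >50% growth reduction versus no-antifungal controls. Values in µg/mL; partial inhibition (e.g. 25%) noted where below threshold.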

Candida albicans = experiment: Antifungal activity against Candida albicans ATCC 10231 assessed as growth inhibition after 48 hrs by broth microdilution relative to control; assay type: functional; outline: as §1
Cryptococcus neoformans [2] = experiment: Antifungal activity against Cryptococcus neoformans ATCC 36556 assessed as growth inhibition after 48 hrs by broth microdilution relative to control; assay type: functional; outline: as §1
Cryptococcus neoformans [3] = experiment: Antifungal activity against Cryptococcus neoformans ATCC 36556 after 48 hrs by broth microdilution technique; assay type: functional; conditions: ATCC 36556, 48 h; outline: as §1
[4] = Cytotoxicity against Sylvilagus floridanus CCL68 cells after 24 hrs by MTT assay; assay type: cell-based
Outline: (§2)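 Tetrazolium (MTT-type) proliferation assay on noncancerous Vero and rabbit skin cells. Compounds diluted in media to 200, 100, 50 and 25 µg/ml; 24 h exposure at 37 °C, 5% CO₂. Dye added for 1–4 h, then stop solution 1 h at room temperature; formazan read at 570 nm. Viability given as % of 1% DMSO no-drug wells; saponin as cell-death control; triplicate, mean ± SD.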

Nakaseomyces glabratus [5] = experiment: Antifungal activity against Candida glabrata ATCC 48435 after 48 hrs by broth microdilution technique; assay type: functional; conditions: ATCC 48435, 48 h; outline: as §1
Vero = experiment: Cytotoxicity against african green monkey Vero cells after 24 hrs by MTT assay; assay type: cell-based; conditions: chlorocebus sabaeus; outline: as §2

SMILES | growth inhibition (GI) (Nakaseomyces glabratus [1]) | growth inhibition (GI) (Candida albicans) | growth inhibition (GI) (Cryptococcus neoformans [2]) | MIC50 (Cryptococcus neoformans [3]) | Activity [4] | MIC50 (Nakaseomyces glabratus [5]) | Activity (Vero)
CC(C)CCC[C@@H](C)[C@H]1CC[C@H]2[C@@H]3CC[C@H]4C[C@@H](O)CC[C@]4(C)[C@H]3CC[C@]12C | <50% | <50% | <50% | – | – | – | –
CC(C)CCC[C@@H](C)[C@H]1CC[C@H]2[C@@H]3CC[C@H]4C[C@@H](O)[C@H](O)C[C@]4(C)[C@H]3CC[C@]12C | <50% | <50% | 25% | 32 µg/mL (≈ 79.1 µM) | – | – | –
CC(C)CCC[C@@H](C)[C@H]1CC[C@H]2[C@@H]3CC[C@H]4C[C@@H](O[C@H]5O[C@H](CO)[C@@H](O)[C@H](O)[C@H]5O)CC[C@]4(C)[C@H]3CC[C@]12C | <50% | <50% | <50% | – | – | – | –
CC(C)CCC[C@@H](C)[C@H]1CC[C@H]2[C@@H]3CC[C@H]4C[C@@H](O[C@@H]5O[C@H](CO)[C@@H](O)[C@H](O)[C@H]5O)CC[C@]4(C)[C@H]3CC[C@]12C | <50% | <50% | <50% | – | – | – | –
CC(C)CCC[C@@H](C)[C@H]1CC[C@H]2[C@@H]3CC[C@H]4C[C@@H](O[C@H]5O[C@H](CO)[C@@H](O[C@H]6O[C@H](CO)[C@@H](O)[C@H](O)[C@H]6O)[C@H](O)[C@H]5O)CC[C@]4(C)[C@H]3CC[C@]12C | <50% | <50% | <50% | – | – | – | –
CC(C)CCC[C@@H](C)[C@H]1CC[C@H]2[C@@H]3CC[C@H]4C[C@@H](O[C@@H]5O[C@H](CO)[C@@H](O[C@H]6O[C@H](CO)[C@@H](O)[C@H](O)[C@H]6O)[C@H](O)[C@H]5O)CC[C@]4(C)[C@H]3CC[C@]12C | – | <50% | – | 4 µg/mL (≈ 5.61 µM) | Non-toxic | 4 µg/mL (≈ 5.61 µM) | Non-toxic
CC(C)CCC[C@@H](C)[C@H]1CC[C@H]2[C@@H]3CC[C@H]4C[C@@H](O[C@@H]5O[C@H](CO)[C@@H](O[C@@H]6O[C@H](CO)[C@@H](O)[C@H](O)[C@H]6O)[C@H](O)[C@H]5O)CC[C@]4(C)[C@H]3CC[C@]12C | – | <50% | – | > 125 µg/mL | – | > 125 µg/mL | –
CC(C)CCC[C@@H](C)[C@H]1CC[C@H]2[C@@H]3CC[C@H]4C[C@@H](O[C@H]5O[C@H](CO)[C@@H](O)[C@H](O)[C@H]5O)[C@H](O)C[C@]4(C)[C@H]3CC[C@]12C | <50% | <50% | <50% | – | – | – | –
CC(C)CCC[C@@H](C)[C@H]1CC[C@H]2[C@@H]3CC[C@H]4C[C@@H](O[C@@H]5O[C@H](CO)[C@@H](O)[C@H](O)[C@H]5O)[C@H](O)C[C@]4(C)[C@H]3CC[C@]12C | <50% | <50% | <50% | – | – | – | –
CC(C)CCC[C@@H](C)[C@H]1CC[C@H]2[C@@H]3CC[C@H]4C[C@@H](O[C@H]5O[C@H](CO)[C@@H](O[C@H]6O[C@H](CO)[C@@H](O)[C@H](O)[C@H]6O)[C@H](O)[C@H]5O)[C@H](O)C[C@]4(C)[C@H]3CC[C@]12C | <50% | <50% | <50% | – | – | – | –
CC(C)CCC[C@@H](C)[C@H]1CC[C@H]2[C@@H]3CC[C@H]4C[C@@H](O[C@@H]5O[C@H](CO)[C@@H](O[C@H]6O[C@H](CO)[C@@H](O)[C@H](O)[C@H]6O)[C@H](O)[C@H]5O)[C@H](O)C[C@]4(C)[C@H]3CC[C@]12C | <50% | <50% | – | 32 µg/mL (≈ 43.9 µM) | – | – | –
CC(C)CCC[C@@H](C)[C@H]1CC[C@H]2[C@@H]3CC[C@H]4C[C@@H](O[C@@H]5O[C@H](CO)[C@@H](O[C@@H]6O[C@H](CO)[C@@H](O)[C@H](O)[C@H]6O)[C@H](O)[C@H]5O)[C@H](O)C[C@]4(C)[C@H]3CC[C@]12C | – | <50% | – | 4 µg/mL (≈ 5.49 µM) | Toxic | 8 µg/mL (≈ 11 µM) | Toxic
C[C@@H]1CC[C@@]2(OC1)O[C@H]1C[C@H]3[C@@H]4CC[C@H]5C[C@@H](O[C@H]6O[C@H](CO)[C@@H](O)[C@H](O)[C@H]6O)[C@H](O)C[C@]5(C)[C@H]4CC[C@]3(C)[C@H]1[C@@H]2C | <50% | <50% | <50% | – | – | – | –
C[C@@H]1CC[C@]2(C[C@H]3C[C@H]4[C@@H]5CC[C@H]6C[C@@H](O[C@@H]7O[C@H](CO)[C@@H](O)[C@H](O)[C@H]7O)[C@H](O)C[C@]6(C)[C@H]5CC[C@]4(C)[C@H]3[C@@H]2C)OC1 | <50% | <50% | <50% | – | – | – | –
C[C@@H]1CC[C@]2(C[C@H]3C[C@H]4[C@@H]5CC[C@H]6C[C@@H](O[C@H]7O[C@H](CO)[C@@H](O[C@H]8O[C@H](CO)[C@@H](O)[C@H](O)[C@H]8O)[C@H](O)[C@H]7O)[C@H](O)C[C@]6(C)[C@H]5CC[C@]4(C)[C@H]3[C@@H]2C)OC1 | <50% | <50% | <50% | – | – | – | –
C[C@@H]1CC[C@]2(C[C@H]3C[C@H]4[C@@H]5CC[C@H]6C[C@@H](O[C@@H]7O[C@H](CO)[C@@H](O[C@@H]8O[C@H](CO)[C@@H](O)[C@H](O)[C@H]8O)[C@H](O)[C@H]7O)[C@H](O)C[C@]6(C)[C@H]5CC[C@]4(C)[C@H]3[C@@H]2C)OC1 | – | – | – | – | Non-toxic | – | Non-toxic
